Calls of active or inactive are those of the source. No rule for the calls is given here.
Columns and labels:
[1] = system: KCL-22; experiment: Cytotoxicity against human KCL22 cells assessed as reduction in cell viability at 1 uM after 48 hrs by MTS assay; assay type: functional, cell-based
Method in brief: (§1)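 Single-concentration screen: KCL-22 cells, or KCL-22 cells expressing T315I mutant Bcr-Abl, grown in RPMI-1640 with 10% FBS. Cells were seeded at 10 000/well, held overnight at 37 °C in 5% CO2, then exposed to 1 μM compound for 48 h, with DMSO as vehicle control. Viability was read by MTS tetrazolium-to-formazan conversion, absorbance 490 nm, in triplicate.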

[2] = system: KCL-22; experiment: Cytotoxicity against human KCL22 cells harboring ABL1 T315I mutant assessed as reduction in cell viability at 1 uM after 48 hrs by MTS assay; assay type: functional, cell-based; method in brief: as §1
[3] = system: KCL-22; experiment: Cytotoxicity against human KCL22 cells assessed as cell viability at 1 uM after 48 hrs by MTS assay relative to control; assay type: functional; conditions: Homo sapiens, KCL-22, 48 h; read-out: Activity; method in brief: as §1
[4] = system: KCL-22; experiment: Cytotoxicity against human KCL22 cells harboring ABL1 T315I mutant assessed as cell viability at 1 uM after 48 hrs by MTS assay relative to control; assay type: functional; conditions: Homo sapiens, KCL-22, 48 h; read-out: Activity; method in brief: as §1

| SMILES | Activity [1] | Activity [2] | viability at 1 µM [3] [%] | viability at 1 µM [4] [%] |
| --- | --- | --- | --- | --- |
| N#Cc1ccc2c(c1)C(=N\O)/C(=C1/C(=O)Nc3c1cccc3C(F)(F)F)N2 | inactive | inactive | – | – |
| N#Cc1ccc(NC(=O)O/N=C2/C(=C3/C(=O)Nc4cc(Br)ccc43)Nc3ccccc32)cc1 | – | – | > 50 | > 50 |
| O=C1Nc2c(Br)cccc2/C1=C1/Nc2ccc(-c3nnn[nH]3)cc2C1=O | inactive | inactive | – | – |
| O=C1Nc2cc(Br)ccc2/C1=C1/Nc2ccccc2/C1=N\OCCN1CCN(CCOCCO)CC1 | – | – | > 50 | < 50 |
| CC(=O)c1ccc(NC(=O)O/N=C2/C(=C3/C(=O)Nc4cc(Br)ccc43)Nc3ccccc32)cc1 | – | – | > 50 | > 50 |
| N#Cc1ccc2c(c1)C(=O)/C(=C1/C(=O)Nc3c1cccc3C(F)(F)F)N2 | inactive | inactive | – | – |
| COC(=O)c1ccc2c(c1)N/C(=C1\C(=O)Nc3c(Br)cccc31)C2=O | inactive | inactive | – | – |
| CC(=O)O/N=C1/C(=C2/C(=O)Nc3cc(Br)c([N+](=O)[O-])cc32)Nc2ccccc21 | inactive | inactive | – | – |
| O=C1Nc2c(cccc2C(F)(F)F)/C1=C1/Nc2ccccc2C1=O | inactive | inactive | – | – |
| CN1C(=O)/C(=C2\Nc3ccccc3\C2=N/O)c2ccc(Br)cc21 | – | – | > 50 | > 50 |
| CC(=O)O/N=C1/C(=C2/C(=O)Nc3cc(Br)ccc32)Nc2ccccc21 [6-BROMOINDIRUBIN-3'-ACETOXIME] | – | – | > 50 | > 50 |
| O=C1Nc2c(cccc2C(F)(F)F)/C1=C1/Nc2ccc(-c3nnn[nH]3)cc2/C1=N\O | inactive | inactive | – | – |
| COC(=O)c1ccc2c(c1)NC(=C1\C(=O)Nc3c1cccc3C(F)(F)F)/C2=N/OCCN1CCNCC1 | inactive | inactive | – | – |
| Nc1cc2c(cc1Br)NC(=O)/C2=C1\Nc2ccccc2\C1=N/O | inactive | inactive | – | – |
| COC(=O)c1ccc2c(c1)C(=N\OCCN1CCNCC1)/C(=C1/C(=O)Nc3c(Br)cccc31)N2 | inactive | inactive | – | – |
| O=C1Nc2c(cccc2C(F)(F)F)/C1=C1/Nc2ccc(-c3nnn[nH]3)cc2C1=O | inactive | inactive | – | – |
| O=C1Nc2c(Br)cccc2/C1=C1/Nc2ccccc2/C1=N\O | inactive | inactive | – | – |
| O=C1Nc2c(cccc2C(F)(F)F)/C1=C1/Nc2ccccc2/C1=N\O | inactive | inactive | – | – |
| O=C1Nc2cc(Br)c([N+](=O)[O-])cc2/C1=C1/Nc2ccccc2/C1=N\O | inactive | inactive | – | – |
| CN1C(=O)/C(=C2\Nc3ccccc3C2=O)c2cccc(Cl)c21 | inactive | inactive | – | – |
| COC(=O)c1ccc2c(c1)C(=O)/C(=C1/C(=O)Nc3c(Br)cccc31)N2 | inactive | inactive | – | – |
| O=C1Nc2c(Br)cccc2/C1=C1/Nc2ccc(-c3nnn[nH]3)cc2/C1=N\O | inactive | inactive | – | – |
| COC(=O)c1ccc2c(c1)NC(=C1\C(=O)Nc3c1cccc3C(F)(F)F)/C2=N/O | inactive | inactive | – | – |

| SMILES | Activity [1] | Activity [2] | viability at 1 µM [3] [%] | viability at 1 µM [4] [%] |
| --- | --- | --- | --- | --- |
| O=C1Nc2c(Cl)cccc2/C1=C1/Nc2ccccc2/C1=N\O | inactive | inactive | – | – |
| CN1C(=O)/C(=C2\Nc3ccccc3\C2=N/O)c2cccc(I)c21 | inactive | inactive | – | – |
| COC(=O)c1ccc2c(c1)C(=O)/C(=C1/C(=O)N(C)c3c(Br)cccc31)N2 | inactive | inactive | – | – |
| O=C1Nc2ccccc2/C1=C1/Nc2cc(Br)ccc2C1=O | inactive | inactive | – | – |
| O=C1Nc2c(Br)cccc2/C1=C1/Nc2ccc(/C=N/O)cc2/C1=N\O | inactive | inactive | – | – |
| O=C1Nc2cc(Br)ccc2/C1=C1/Nc2ccccc2C1=O | – | – | > 50 | > 50 |
| O=C1Nc2c(Br)cccc2/C1=C1/Nc2ccc(C(=O)O)cc2/C1=N\OCCN1CCNCC1 | inactive | inactive | – | – |
| O=C1Nc2c(F)cccc2/C1=C1/Nc2ccccc2C1=O | inactive | inactive | – | – |
| O=C1Nc2cc(Br)c([N+](=O)[O-])cc2/C1=C1/Nc2ccccc2C1=O | inactive | inactive | – | – |
| O=C1Nc2c(Cl)cccc2/C1=C1/Nc2ccccc2C1=O | inactive | inactive | – | – |
| O=C1Nc2c(cccc2C(F)(F)F)/C1=C1/Nc2ccccc2/C1=N\OCCN1CCN(CCO)CC1 | inactive | inactive | – | – |
| COC(=O)c1ccc2c(c1)C(=O)/C(=C1/C(=O)Nc3c1cccc3C(F)(F)F)N2 | inactive | inactive | – | – |
| COC(=O)c1ccc2c(c1)NC(=C1\C(=O)Nc3c(Br)cccc31)/C2=N/O | inactive | inactive | – | – |
| O=C1Nc2c(cccc2C(F)(F)F)/C1=C1/Nc2cc(C(=O)O)ccc2/C1=N\OCCN1CCNCC1 | inactive | inactive | – | – |
| CCN(CC)C(=O)O/N=C1/C(=C2/C(=O)Nc3cc(Br)ccc32)Nc2ccccc21 | – | – | > 50 | > 50 |
| CC(=O)O/N=C1/C(=C2/C(=O)N(C(C)=O)c3cc(Br)c([N+](=O)[O-])cc32)Nc2ccccc21 | inactive | inactive | – | – |
| COC(=O)c1ccc2c(c1)C(=N\O)/C(=C1/C(=O)Nc3c(Br)cccc31)N2 | inactive | inactive | – | – |
| O=C1Nc2c(I)cccc2/C1=C1/Nc2ccccc2C1=O | inactive | inactive | – | – |
| O=C1Nc2c(cccc2C(F)(F)F)/C1=C1/Nc2cc(C(=O)O)ccc2/C1=N\O | inactive | inactive | – | – |
| O=C1Nc2ccccc2/C1=C1/Nc2ccccc2C1=O | inactive | inactive | – | – |
| COC(=O)c1ccc2c(c1)C(=N\OCCN1CCNCC1)/C(=C1/C(=O)Nc3c1cccc3C(F)(F)F)N2 | inactive | inactive | – | – |
| O=C1Nc2c(Br)cccc2/C1=C1/Nc2ccccc2C1=O | inactive | inactive | – | – |
| CC(=O)O/N=C1/C(=C2/C(=O)Nc3cc(Br)c(C)cc32)Nc2ccccc21 | inactive | inactive | – | – |

| SMILES | Activity [1] | Activity [2] | viability at 1 µM [3] [%] | viability at 1 µM [4] [%] |
| --- | --- | --- | --- | --- |
| O=C1Nc2c(Br)cccc2/C1=C1/Nc2cc(C(=O)O)ccc2/C1=N\OCCN1CCNCC1 | inactive | inactive | – | – |
| O=C1Nc2ccccc2/C1=C1/Nc2cc(Br)ccc2/C1=N\O | inactive | inactive | – | – |
| O=C1Nc2c(Br)cccc2/C1=C1/Nc2ccc(/C=N/O)cc2C1=O | inactive | inactive | – | – |
| O=C1Nc2ccccc2/C1=C1/Nc2ccccc2/C1=N\O | inactive | inactive | – | – |
| O=C1Nc2c(Br)cccc2/C1=C1/Nc2ccccc2/C1=N\OCCN1CCNCC1 | inactive | inactive | – | – |
| CCN(CC)CCO/N=C1/C(=C2/C(=O)Nc3c(Br)cccc32)Nc2ccccc21 | inactive | inactive | – | – |
| O=C1Nc2c(I)cccc2/C1=C1/Nc2ccccc2/C1=N\O | inactive | inactive | – | – |
| CN1C(=O)/C(=C2\Nc3ccccc3C2=O)c2cccc(I)c21 | inactive | inactive | – | – |
| O=C1Nc2cc(Cl)c(Cl)cc2/C1=C1/Nc2ccccc2C1=O | inactive | inactive | – | – |
| O=C1Nc2c(Br)cccc2/C1=C1/Nc2ccc(C(=O)O)cc2/C1=N\O | inactive | inactive | – | – |
| Cc1cc2c(cc1Br)NC(=O)/C2=C1\Nc2ccccc2C1=O | inactive | inactive | – | – |
| O=C1Nc2c(cccc2C(F)(F)F)/C1=C1/Nc2ccc(C(=O)O)cc2/C1=N\O | inactive | inactive | – | – |
| O=C1Nc2c(cccc2C(F)(F)F)/C1=C1/Nc2ccccc2/C1=N\OCCN1CCNCC1 | inactive | inactive | – | – |
| O=C1Nc2c(F)cccc2/C1=C1/Nc2ccccc2/C1=N\O | inactive | inactive | – | – |
| O=C1Nc2c(Br)cccc2/C1=C1/Nc2cc(C(=O)O)ccc2/C1=N\O | inactive | inactive | – | – |
| COC(=O)c1ccc2c(c1)N/C(=C1\C(=O)Nc3c1cccc3C(F)(F)F)C2=O | inactive | inactive | – | – |
| COC(=O)c1ccc2c(c1)NC(=C1\C(=O)Nc3c(Br)cccc31)/C2=N/OCCN1CCNCC1 | inactive | inactive | – | – |
| CN1C(=O)/C(=C2\Nc3ccccc3\C2=N/O)c2cccc(Br)c21 | inactive | inactive | – | – |
| CN1C(=O)/C(=C2\Nc3ccccc3\C2=N/O)c2cccc(Cl)c21 | inactive | inactive | – | – |
| O=C1Nc2c(cccc2C(F)(F)F)/C1=C1/Nc2ccc(C(=O)O)cc2/C1=N\OCCN1CCNCC1 | inactive | inactive | – | – |
| COC(=O)c1ccc2c(c1)C(=N\O)/C(=C1/C(=O)Nc3c1cccc3C(F)(F)F)N2 | inactive | inactive | – | – |
| CN1C(=O)/C(=C2\Nc3ccccc3\C2=N/OCCN2CCNCC2)c2cccc(Br)c21 | inactive | inactive | – | – |

From ChEMBL document CHEMBL4041496, “Natural-Based Indirubins Display Potent Cytotoxicity toward Wild-Type and T315I-Resistant Leukemia Cell Lines” (J Nat Prod, 2016)
